Test results published in paper PMC5378272 (Cancer Science, 2017).

Columns and labels:
COLO‐320 tumor = experiment: COLO‐320 xenograft in SCID mice, tumor tissue analysis; type: in vivo; details: oral 2.5 or 20 mg/kg/day, 12 days
Procedure, shortened: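 COLO-320 cells implanted s.c. in SCID mice; established tumors dosed orally once daily for 12 days at 2.5 or 20 mg/kg/day, with compound suspended in 0.5% (w/v) CMC-Na. Half of each tumor went to histone extraction and western blot for p-H3 (Ser10) vs total H3, with normal colon as comparator. The other half was formalin-fixed and paraffin-embedded for IHC (CD34, p-H3 Ser10, Ki67).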

HCT‐8 = experiment: Tumor xenograft model; type: in vivo, BALB/c athymic mice; details: HCT‐8 xenograft, oral once daily
Procedure, shortened: (§1)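 Subjects were 6-week-old female BALB/c athymic mice. Tumour cells in 200 μL serum-free medium were implanted s.c. At 100–150 mm³, mice were randomised (n = 8/group) and dosed by oral gavage once daily with test compound in 0.5% CMC‐Na, sunitinib or vehicle. Doses were 2.5–20 mg/kg for HCT‐8 and SMMC‐7721, and 5–40 mg/kg for A549. Volumes were measured every 3–4 days over 33 or 43 days. Percent TGI at last treatment was computed versus vehicle.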

Molt‐4 cells [1] = experiment: Cell cycle analysis by flow cytometry; type: cell-based, human; details: Molt‐4, 3 μM, 24 h; control group 14.9%
Colo‐320 cells = experiment: Growth inhibition of tumor cells; type: cell-based; details: Homo sapiens, COLO 320, 120 h, read-out: GI50, growth inhibition
Molt‐4 cells [2] = experiment: Growth inhibition of tumor cells; type: cell-based; details: Homo sapiens, MOLT-4, 120 h, read-out: GI50, growth inhibition
HUVEC = experiment: Tube formation assay; type: cell-based, human; details: HUVEC on Matrigel, 1.5 or 5 μM, 24 h, vs control
Procedure, shortened: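 HUVEC were maintained in endothelial cell medium with 5% FBS, heparin (50 μg/mL) and ECGS (50 μg/mL). Matrigel was polymerised 45 min at 37°C. 4 × 10⁴ cells in complete medium were seeded onto it with vehicle or test compound and incubated 24 h. Networks were imaged by light microscopy and scored as mean loops per field and total branch length (pixels). Results are mean ± SD of five experiments; t-test versus vehicle.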

4T1 breast cancer cells = experiment: 4T1 breast cancer model in BALB/c mice, tumor tissue immunohistochemistry; type: in vivo
CSF‐1R = CSF‐1R (Homo sapiens, UniProt P07333); type: cell-based; details: CSF‐1R‐transfected 293A cells, M‐CSF 100 ng/mL, western blot
Procedure, shortened: (§2)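 Cells (1.5 × 10⁶) were seeded for 24 h, then serum-starved overnight. They were pretreated 1 h with test compound and stimulated with 100 ng/mL ligand for 15 min: rhM‐CSF for CSF‐1R‐transfected 293A (DMEM, 10% FBS) and VEGF165 for HUVEC. Whole-cell lysates were immunoblotted for phospho-CSF1R or phospho-VEGFR2, with total receptor and β‐actin as internal controls.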

SMMC‐7721 = experiment: Tumor xenograft model; type: in vivo, BALB/c athymic mice; details: SMMC‐7721 xenograft, oral once daily
Procedure, shortened: as §1

PLK1 = PLK1 (Homo sapiens, UniProt P53350); experiment: Kinase inhibition assay; details: Biochemical IC50, cell-free
PLK3 = PLK3 (Homo sapiens, UniProt Q9H4B4); experiment: Kinase inhibition assay; details: Biochemical IC50, cell-free
Aurora B = experiment: Western blotting of p‐H3; type: cell-based, human; details: Molt‐4 cells, 24 h, western blot, concentrations up to 6 μM
MGC‐803 = experiment: Tumor xenograft model; type: in vivo, BALB/c athymic mice; details: MGC‐803 xenograft; for tumor growth: oral once daily
A549 = experiment: Tumor xenograft model; type: in vivo, BALB/c athymic mice; details: oral once daily, 5 to 40 mg/kg
Procedure, shortened: as §1

DDR2 = target: T1, DDR2 (Homo sapiens, UniProt Q16832); experiment: Kinase inhibition assay; details: Biochemical IC50, cell-free
T1 sequence (Q16832 22-855): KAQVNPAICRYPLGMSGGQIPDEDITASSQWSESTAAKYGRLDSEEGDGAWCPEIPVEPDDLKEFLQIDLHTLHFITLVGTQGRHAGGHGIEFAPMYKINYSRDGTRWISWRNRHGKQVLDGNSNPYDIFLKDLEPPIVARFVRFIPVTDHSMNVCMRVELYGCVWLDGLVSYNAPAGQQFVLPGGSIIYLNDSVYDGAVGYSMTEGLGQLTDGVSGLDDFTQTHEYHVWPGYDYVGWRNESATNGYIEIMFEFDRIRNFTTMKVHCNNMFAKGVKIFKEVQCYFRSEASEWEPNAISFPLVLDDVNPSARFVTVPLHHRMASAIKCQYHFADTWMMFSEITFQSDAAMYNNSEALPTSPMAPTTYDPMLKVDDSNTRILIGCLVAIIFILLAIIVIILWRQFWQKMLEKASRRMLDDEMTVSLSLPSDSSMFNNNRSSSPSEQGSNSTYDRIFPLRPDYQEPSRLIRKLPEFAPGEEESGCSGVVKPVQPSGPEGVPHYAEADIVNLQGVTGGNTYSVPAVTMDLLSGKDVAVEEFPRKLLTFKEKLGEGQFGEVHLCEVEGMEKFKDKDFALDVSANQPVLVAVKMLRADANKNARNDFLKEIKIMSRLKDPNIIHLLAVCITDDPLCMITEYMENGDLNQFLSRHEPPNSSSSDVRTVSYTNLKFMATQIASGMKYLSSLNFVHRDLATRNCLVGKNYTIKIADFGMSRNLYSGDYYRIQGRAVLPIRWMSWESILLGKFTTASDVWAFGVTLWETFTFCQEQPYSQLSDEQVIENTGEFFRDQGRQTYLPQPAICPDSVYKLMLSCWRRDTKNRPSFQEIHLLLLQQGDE

c‐RAF = c‐RAF (Homo sapiens, UniProt P04049, Y340D/Y341D); experiment: Kinase inhibition assay; details: Biochemical IC50, cell-free
[3] = test system: human blood‐derived monocytes; details: M‐CSF 100 ng/mL, 6 days, 0.3 μM
VEGFR2 = VEGFR2 (Homo sapiens, UniProt P35968); experiment: Western blotting of VEGF-stimulated VEGFR2 phosphorylation in HUVEC; type: cell-based; details: 1 h pre-treatment, VEGF 100 ng/mL 15 min, western blot
Procedure, shortened: as §2

[4] = immunohistochemistry, vs vehicle

PLK3, sequence (Q9H4B4 whole entry): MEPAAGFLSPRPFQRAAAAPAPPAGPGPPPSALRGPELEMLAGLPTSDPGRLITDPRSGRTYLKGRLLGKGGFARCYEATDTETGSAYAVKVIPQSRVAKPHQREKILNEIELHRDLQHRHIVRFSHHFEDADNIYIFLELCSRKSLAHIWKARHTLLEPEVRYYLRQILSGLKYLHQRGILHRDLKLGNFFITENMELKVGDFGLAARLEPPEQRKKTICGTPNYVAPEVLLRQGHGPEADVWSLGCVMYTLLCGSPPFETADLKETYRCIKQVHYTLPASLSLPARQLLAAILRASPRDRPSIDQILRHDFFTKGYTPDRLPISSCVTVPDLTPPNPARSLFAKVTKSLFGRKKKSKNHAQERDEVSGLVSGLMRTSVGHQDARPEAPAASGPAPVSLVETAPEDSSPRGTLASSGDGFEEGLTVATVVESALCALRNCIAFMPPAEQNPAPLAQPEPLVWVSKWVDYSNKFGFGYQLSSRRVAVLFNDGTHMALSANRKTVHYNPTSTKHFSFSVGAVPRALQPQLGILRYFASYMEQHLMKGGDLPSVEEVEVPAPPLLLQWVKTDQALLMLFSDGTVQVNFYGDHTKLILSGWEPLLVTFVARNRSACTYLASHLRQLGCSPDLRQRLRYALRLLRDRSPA
VEGFR2, sequence (P35968 20-1356): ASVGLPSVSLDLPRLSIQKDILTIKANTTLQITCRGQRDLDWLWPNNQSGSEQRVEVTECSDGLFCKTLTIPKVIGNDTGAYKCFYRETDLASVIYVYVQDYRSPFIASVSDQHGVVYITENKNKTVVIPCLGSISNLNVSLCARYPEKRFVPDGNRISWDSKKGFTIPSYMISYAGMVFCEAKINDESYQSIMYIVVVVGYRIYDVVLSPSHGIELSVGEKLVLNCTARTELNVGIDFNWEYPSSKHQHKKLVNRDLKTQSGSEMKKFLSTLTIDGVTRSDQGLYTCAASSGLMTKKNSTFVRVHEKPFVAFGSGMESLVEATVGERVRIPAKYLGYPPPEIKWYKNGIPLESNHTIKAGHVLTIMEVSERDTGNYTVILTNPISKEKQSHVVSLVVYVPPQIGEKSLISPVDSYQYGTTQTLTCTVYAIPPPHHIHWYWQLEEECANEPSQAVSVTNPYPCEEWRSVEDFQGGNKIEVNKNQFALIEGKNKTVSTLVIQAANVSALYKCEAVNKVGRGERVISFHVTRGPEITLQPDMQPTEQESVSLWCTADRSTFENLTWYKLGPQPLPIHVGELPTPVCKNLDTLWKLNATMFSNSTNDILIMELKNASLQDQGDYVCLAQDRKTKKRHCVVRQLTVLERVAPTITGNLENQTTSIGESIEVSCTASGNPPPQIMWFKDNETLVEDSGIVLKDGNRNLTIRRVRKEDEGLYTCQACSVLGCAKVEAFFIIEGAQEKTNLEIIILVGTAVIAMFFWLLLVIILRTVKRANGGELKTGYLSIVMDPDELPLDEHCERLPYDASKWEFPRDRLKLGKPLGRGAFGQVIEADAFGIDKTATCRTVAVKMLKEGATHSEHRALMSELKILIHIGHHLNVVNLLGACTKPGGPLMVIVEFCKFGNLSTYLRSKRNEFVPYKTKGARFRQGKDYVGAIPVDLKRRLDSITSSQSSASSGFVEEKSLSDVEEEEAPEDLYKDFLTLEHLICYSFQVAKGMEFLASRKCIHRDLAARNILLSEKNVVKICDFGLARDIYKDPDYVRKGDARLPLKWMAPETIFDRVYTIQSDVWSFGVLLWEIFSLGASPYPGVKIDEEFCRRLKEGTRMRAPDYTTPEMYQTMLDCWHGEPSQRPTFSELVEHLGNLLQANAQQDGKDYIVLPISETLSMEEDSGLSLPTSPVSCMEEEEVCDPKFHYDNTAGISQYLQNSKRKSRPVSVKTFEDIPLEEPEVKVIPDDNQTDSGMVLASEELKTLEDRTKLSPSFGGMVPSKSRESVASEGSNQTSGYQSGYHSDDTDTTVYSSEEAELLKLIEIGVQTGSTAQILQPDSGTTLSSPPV
CSF‐1R, sequence (P07333 20-972): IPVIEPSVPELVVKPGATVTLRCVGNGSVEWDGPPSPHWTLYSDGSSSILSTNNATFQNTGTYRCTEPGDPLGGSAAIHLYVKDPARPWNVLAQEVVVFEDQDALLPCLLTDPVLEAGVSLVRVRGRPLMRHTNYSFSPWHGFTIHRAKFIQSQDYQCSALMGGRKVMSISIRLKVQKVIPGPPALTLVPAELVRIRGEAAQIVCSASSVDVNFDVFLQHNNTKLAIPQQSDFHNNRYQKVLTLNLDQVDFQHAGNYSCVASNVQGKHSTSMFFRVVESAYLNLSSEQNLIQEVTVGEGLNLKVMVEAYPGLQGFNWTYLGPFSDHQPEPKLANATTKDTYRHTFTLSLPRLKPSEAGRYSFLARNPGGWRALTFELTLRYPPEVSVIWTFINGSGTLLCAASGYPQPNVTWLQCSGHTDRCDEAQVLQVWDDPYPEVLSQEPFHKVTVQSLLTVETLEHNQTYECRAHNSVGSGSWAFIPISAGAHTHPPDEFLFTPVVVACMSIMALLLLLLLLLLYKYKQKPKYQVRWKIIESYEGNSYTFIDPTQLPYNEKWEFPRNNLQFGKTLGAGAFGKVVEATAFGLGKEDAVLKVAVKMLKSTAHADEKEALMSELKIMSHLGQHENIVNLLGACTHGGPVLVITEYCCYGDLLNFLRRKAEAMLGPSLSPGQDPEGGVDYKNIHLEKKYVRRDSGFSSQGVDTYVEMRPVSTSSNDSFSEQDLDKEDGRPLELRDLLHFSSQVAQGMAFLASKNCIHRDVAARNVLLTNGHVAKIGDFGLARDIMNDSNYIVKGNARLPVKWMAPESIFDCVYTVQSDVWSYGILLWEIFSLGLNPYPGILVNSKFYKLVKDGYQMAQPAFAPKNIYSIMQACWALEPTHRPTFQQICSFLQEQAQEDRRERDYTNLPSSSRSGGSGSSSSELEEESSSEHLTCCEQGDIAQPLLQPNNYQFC
PLK1, sequence (P53350 whole entry): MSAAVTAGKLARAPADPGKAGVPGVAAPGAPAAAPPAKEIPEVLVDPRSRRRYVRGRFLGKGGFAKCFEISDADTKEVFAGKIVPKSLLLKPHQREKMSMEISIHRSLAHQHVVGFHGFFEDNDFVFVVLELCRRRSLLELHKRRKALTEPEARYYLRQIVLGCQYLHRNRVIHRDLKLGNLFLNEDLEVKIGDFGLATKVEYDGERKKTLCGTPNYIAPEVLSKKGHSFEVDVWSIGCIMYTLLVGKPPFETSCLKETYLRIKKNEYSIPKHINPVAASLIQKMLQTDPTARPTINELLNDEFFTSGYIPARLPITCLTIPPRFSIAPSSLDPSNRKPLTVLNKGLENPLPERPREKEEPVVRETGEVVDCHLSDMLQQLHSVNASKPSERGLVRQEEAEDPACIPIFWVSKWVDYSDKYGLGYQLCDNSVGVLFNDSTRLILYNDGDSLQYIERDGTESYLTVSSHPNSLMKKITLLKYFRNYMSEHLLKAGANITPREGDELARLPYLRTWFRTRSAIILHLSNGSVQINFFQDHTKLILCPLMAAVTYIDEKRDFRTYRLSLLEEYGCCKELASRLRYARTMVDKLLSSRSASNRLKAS
c‐RAF, sequence (P04049 306-648 Y340D/Y341D limits assumed): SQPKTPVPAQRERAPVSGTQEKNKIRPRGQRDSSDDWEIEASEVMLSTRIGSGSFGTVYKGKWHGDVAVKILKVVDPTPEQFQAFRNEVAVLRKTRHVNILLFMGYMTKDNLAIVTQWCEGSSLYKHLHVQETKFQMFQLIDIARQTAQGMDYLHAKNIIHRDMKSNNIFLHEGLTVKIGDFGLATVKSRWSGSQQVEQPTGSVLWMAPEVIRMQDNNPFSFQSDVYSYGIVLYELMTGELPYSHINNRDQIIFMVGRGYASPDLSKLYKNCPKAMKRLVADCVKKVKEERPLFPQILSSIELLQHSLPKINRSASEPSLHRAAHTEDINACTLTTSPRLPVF

COc1ccc2c(Oc3ccc4c(C(=O)Nc5ccccc5N)cccc4c3)ccnc2c1 [CS2164, N‐(2‐aminophenyl)‐6‐[(7‐methoxy‐4‐quinolinyl)oxy]‐1‐naphthalenecarboxamide]
vascularization in tumor tissues (COLO‐320 tumor): decreased vascularization | CD34 staining in tumor tissues (COLO‐320 tumor; immunohistochemistry): remarkably reduced | tissue Ki67 staining (COLO‐320 tumor; [4]): substantial dose‐dependent decrease | tissue p‐H3 staining (COLO‐320 tumor; [4]): substantial dose‐dependent decrease | p‐H3 levels in tumor tissue by western blotting (COLO‐320 tumor; only tumor tissue, not normal colonic tissue): reduced p‐H3 levels | 50% tumor growth inhibition (TGI50) dose (HCT‐8): 2.5 mg/kg | cells in G2/M phase (of cell cycle phases) (Molt‐4 cells [1]): 59.5% | GI50 (Colo‐320 cells): 840 nM | GI50 (Molt‐4 cells [2]): 2140 nM | number of loops of tubular network structures (HUVEC): significant reductions | total branch lengths of tubular network structures (HUVEC): significant reductions | tissue CD11b^+ macrophage infiltration (4T1 breast cancer cells; oral 20 mg/kg daily, day 12, immunohistochemistry): decreased | CSF‐1R^+ cells in tumor tissue (4T1 breast cancer cells; oral 2.5 or 20 mg/kg/day, 12 days, immunohistochemistry): dramatic reduction | CSF‐1R phosphorylation induced by M‐CSF (CSF‐1R): concentration‐dependent inhibition | 50% tumor growth inhibition (TGI50) dose (SMMC‐7721): 2.5 mg/kg | IC50 (PLK1): 100 to 500 nM | IC50 (PLK3): 100 to 500 nM | level of p‐H3 (Ser10‐phosphorylated histone 3) (Aurora B): substantial reduction | efficacy compared with sunitinib at 40 mg/kg (MGC‐803; CS2164 at 5 mg/kg oral daily): comparable | tumor growth (MGC‐803; 1 mg/kg): started to demonstrate tumor growth inhibition | tumor growth (MGC‐803; 5 mg/kg): near complete inhibition | TGI50 dose (A549): around 5 mg/kg | IC50 (DDR2): 100 to 500 nM | IC50 (c‐RAF): 100 to 500 nM | M‐CSF induced differentiation and proliferation of monocytes [3]: almost complete inhibition | ligand‐stimulated VEGFR2 tyrosine phosphorylation (VEGFR2): concentration‐dependent inhibition

CCN(CC)CCNC(=O)c1c(C)[nH]c(/C=C2\C(=O)Nc3ccc(F)cc32)c1C [sunitinib, reference compound]
cells in G2/M phase (of cell cycle phases) (Molt‐4 cells [1]): 20.4% | level of p‐H3 (Ser10‐phosphorylated histone 3) (Aurora B): little inhibitory activity

CNC(=O)c1cc(Oc2ccc(NC(=O)Nc3ccc(Cl)c(C(F)(F)F)c3)cc2)ccn1 [sorafenib]
cells in G2/M phase (of cell cycle phases) (Molt‐4 cells [1]): 13.3%
